Calls of active or inactive are those of the source. No cut-off for these calls is given here.
How the values were obtained:
[1] = target: T1, Pteridine reductase, putative (Trypanosoma brucei) (UniProt Q581W1); experiment: Inhibition of Trypanosoma brucei pteridine reductase 1 at 100 uM
T1 sequence (whole entry): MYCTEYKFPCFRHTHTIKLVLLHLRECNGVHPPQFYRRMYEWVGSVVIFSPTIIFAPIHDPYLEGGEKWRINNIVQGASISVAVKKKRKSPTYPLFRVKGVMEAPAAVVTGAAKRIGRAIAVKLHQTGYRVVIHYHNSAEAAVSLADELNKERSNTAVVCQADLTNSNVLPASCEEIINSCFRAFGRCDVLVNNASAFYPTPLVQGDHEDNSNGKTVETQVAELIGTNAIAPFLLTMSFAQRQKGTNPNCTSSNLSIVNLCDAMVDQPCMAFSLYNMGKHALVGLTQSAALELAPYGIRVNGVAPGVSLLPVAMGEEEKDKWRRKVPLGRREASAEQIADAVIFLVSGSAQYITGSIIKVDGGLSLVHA
Method in brief: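 TbPTR1 activity followed by cytochrome c reduction coupled to enzymatic tetrahydrobiopterin production: 20 mM sodium citrate, 1 mM EDTA, H2B (0.35 μM), cytc (81 μM), NADPH (100 μM), pH 6.0. Absorbance at 550 nm read within the linear phase. Fragment hits tested once at 100 μM as percent inhibition.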

[2] = target: T2, Pteridine reductase, putative (Trypanosoma brucei, UniProt Q581W1); experiment: Apparent inhibition of Trypanosoma brucei pteridine reductase 1-mediated reduction of cytochrome c; conditions: read-out: Ki(app)
T2 sequence (Q581W1 whole entry): T1 sequence (whole entry)
Method in brief: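 TbPTR1 activity read through cytochrome c reduction coupled to enzymatic H4B formation. Absorbance at 550 nm read within the linear phase. Kiapp derived by fitting a modified Morrison equation.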

[3] = target: T3, Dihydrofolate reductase (Homo sapiens) (UniProt P00374); experiment: Inhibition of human DHFR-mediated reduction of cytochrome c at upto 500 uM
T3 sequence (whole entry): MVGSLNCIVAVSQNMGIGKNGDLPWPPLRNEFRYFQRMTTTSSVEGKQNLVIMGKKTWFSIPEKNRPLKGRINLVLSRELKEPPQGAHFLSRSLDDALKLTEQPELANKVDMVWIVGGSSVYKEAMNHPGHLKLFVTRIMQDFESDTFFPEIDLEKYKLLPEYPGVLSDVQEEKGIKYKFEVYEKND
Method in brief: (§1)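 DHFR (T. brucei or human) activity followed by cytochrome c reduction coupled to enzymatic tetrahydrofolate production: 20 mM sodium citrate, 1 mM EDTA, H2F (4.4 μM), cytc (81 μM), NADPH (100 μM), pH 7.4. Absorbance at 550 nm read within the linear phase. Compounds tested up to 30 μM if PTR1 Kiapp below 1 μM, otherwise up to 500 μM.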

[4] = target: Bifunctional dihydrofolate reductase-thymidylate synthase (Trypanosoma brucei brucei) (UniProt Q27783); experiment: Inhibition of Trypanosoma brucei DHFR-mediated reduction of cytochrome c at upto 500 uM; method in brief: as §1
[5] = target: T3, Dihydrofolate reductase (Homo sapiens); experiment: Inhibition of human DHFR-mediated reduction of cytochrome c at upto 30 uM; method in brief: as §1
[6] = target: Bifunctional dihydrofolate reductase-thymidylate synthase (Trypanosoma brucei brucei) (UniProt Q27783); experiment: Inhibition of Trypanosoma brucei DHFR-mediated reduction of cytochrome c at upto 30 uM; method in brief: as §1
[7] = tested on: Trypanosoma brucei; experiment: Antitrypanosomal activity against Trypanosoma brucei by cell culture assay; type: functional, organism-based
[8] = Distribution coefficient, log D of the compound; type: physicochemical; conditions: octanol/water

Bifunctional dihydrofolate reductase-thymidylate synthase (Trypanosoma brucei brucei), sequence (Q27783 whole entry, looked up): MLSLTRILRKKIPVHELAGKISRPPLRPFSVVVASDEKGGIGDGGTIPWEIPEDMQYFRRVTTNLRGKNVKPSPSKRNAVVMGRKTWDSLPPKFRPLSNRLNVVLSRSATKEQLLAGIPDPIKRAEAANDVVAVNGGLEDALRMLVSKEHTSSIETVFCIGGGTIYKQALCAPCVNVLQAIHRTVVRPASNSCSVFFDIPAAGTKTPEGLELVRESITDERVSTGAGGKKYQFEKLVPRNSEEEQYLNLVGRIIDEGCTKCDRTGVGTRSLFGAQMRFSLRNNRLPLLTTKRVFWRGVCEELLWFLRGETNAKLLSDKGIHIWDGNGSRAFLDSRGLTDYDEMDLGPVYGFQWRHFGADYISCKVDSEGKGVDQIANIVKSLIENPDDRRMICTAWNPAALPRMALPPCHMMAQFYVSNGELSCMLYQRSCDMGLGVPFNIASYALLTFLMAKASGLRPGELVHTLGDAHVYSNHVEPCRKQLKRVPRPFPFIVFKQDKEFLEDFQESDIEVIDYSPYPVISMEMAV

inhibition [1] [%] | SMILES | other results
-0.3 | Cc1[nH]c(=O)[nH]c(=O)c1Cc1ccccc1 | –
-0.8 | Nc1nc(-c2ccc(Br)cc2)n[nH]1 | –
23 | CNc1nc(N)c(C(=O)C(C)(C)C)s1 | –
– | Cc1cccc(-c2ccc3nc(N)[nH]c3c2)c1 | Ki [2]: 9.8 µM; inhibition [3]: inactive; inhibition [4]: inactive
18.1 | CNc1nc(N)c(C(=O)c2ccccc2)s1 | –
32.3 | Nc1nc(-c2ccc3c(c2)CCC3)cs1 | –
44.2 | Cc1ccc(CNc2n[nH]c(N)n2)cc1 | –
5 | CC(C)CC(=O)Nc1c[nH]c(=O)[nH]c1=O | –
9.3 | Nc1nc(-c2ccccc2Cl)n[nH]1 | –
19.3 | Nc1nc(NCc2ccc(F)cc2)n[nH]1 | –
20.2 | Cc1ccc(-c2n[nH]c(N)n2)cc1 | –
– | CCn1c(N)nc2ccccc21 | Ki [2]: > 200 µM; inhibition [3]: inactive; inhibition [4]: inactive
-3.5 | CCc1n[nH]c(N)n1 | –
31.3 | Nc1nc(-c2ccncc2)cs1 | –
3.9 | CC(C)c1n[nH]c(N)n1 | –
36.3 | O=c1[nH]c(=O)c2c(-c3ccccc3)csc2[nH]1 | –
– | COC(=O)c1ccc2nc(N)sc2c1 | Ki [2]: 21.1 µM; inhibition [3]: inactive; inhibition [4]: inactive
19.8 | COc1ccccc1-c1nnc(N)[nH]1 | –
-4 | Cc1cc(C)n(-c2cc(=O)[nH]c(=O)[nH]2)n1 | –
23.1 | N#Cc1ccc(CSc2nnc(N)s2)cc1 | –
– | Nc1nc2cccc(Cl)c2n1Cc1ccc(Cl)c(Cl)c1 | Ki [2]: 0.51 µM; inhibition [5]: inactive; inhibition [6]: inactive
4.5 | O=c1[nH]cc(/N=C/c2ccc(Br)cc2)c(=O)[nH]1 | –

inhibition [1] [%] | SMILES | other results
– | CCCOc1cccc2nc(N)n(Cc3ccc(Cl)c(Cl)c3)c12 | Ki [2]: 0.047 µM; inhibition [5]: inactive; inhibition [6]: inactive
– | Nc1nc2ccccc2[nH]1 | Ki [2]: 288 µM; inhibition [3]: inactive; inhibition [4]: inactive
22.8 | Oc1ncc(/N=C/c2ccccc2)c(O)n1 | –
0.9 | CC(C)CSc1n[nH]c(N)n1 | –
5.7 | O=c1[nH]cc(COCc2ccccc2)c(=O)[nH]1 | –
4.5 | O=C(Nc1ncnc2nc[nH]c12)c1ccccc1 | –
– | Nc1nc2ccccc2n1CCc1ccccc1 | inhibition [3]: inactive; inhibition [4]: inactive
3.3 | Nc1nc(SCC(=O)NCc2ccco2)n[nH]1 | –
5.9 | OCCNc1ncnc2[nH]cnc12 | –
18.8 | Nc1nnc(-c2ccc(Cl)cc2Cl)[nH]1 | –
45.1 | Nc1nc(C2CCCCC2)n[nH]1 | –
17.6 | Cc1ccc(CSc2n[nH]c(N)n2)c(C)c1 | –
– | Nc1nc2cccc(-c3ccccc3)c2n1Cc1ccc(Cl)c(Cl)c1 | Ki [2]: 0.007 µM; inhibition [5]: inactive; inhibition [6]: inactive; EC50 [7]: 10 µM; logD [8]: 3.7
25.1 | c1nc(NCC2CCCO2)c2nc[nH]c2n1 (centres undefined) | –
17.4 | CC(Nc1c[nH]c(=O)[nH]c1=O)c1ccccc1 (centres undefined) | –
66.4 | c1ccc(CCNc2ncnc3[nH]cnc23)cc1 | –
21 | O=C(Cc1ccccc1Cl)Nc1c[nH]c(=O)[nH]c1=O | –
7.9 | O=C(Nc1c[nH]c(=O)[nH]c1=O)c1ccccc1F | –
38.5 | Nc1nnc(SCC(=O)NCc2ccc3c(c2)OCO3)[nH]1 | –
10.7 | Nc1nc(CNC(=O)c2ccccc2)n[nH]1 | –
43.2 | Nc1nc(-c2ccc(O)cc2)cs1 | –
– | Nc1nc2ccccc2n1Cc1ccc(Cl)c(Cl)c1 | Ki [2]: 0.4 µM; inhibition [5]: inactive; inhibition [6]: inactive

SMILES | inhibition [1] [%] | other results
Nc1nc2ccc(Cl)cc2[nH]1 | 72.3 | Ki [2]: 10.6 µM; Activity [3]: inactive; inhibition [4]: inactive
Nc1nc(Cc2nnc(N)[nH]2)n[nH]1 | 11.4 | –
O=c1cc(Nc2ccc(Cl)cc2)[nH]c(=O)[nH]1 | 11.8 | –
Nc1nc2ccc(C(=O)N3CCCCC3)cc2s1 | 49.9 | Ki [2]: 141 µM; inhibition [3]: inactive; inhibition [4]: inactive
Nc1nc(CCc2n[nH]c(N)n2)n[nH]1 | 6.9 | –
